# Experimental data as given in ChEMBL document CHEMBL1671657, “MurF inhibitors with antibacterial activity: effect on muropeptide levels” (Antimicrob Agents Chemother, 2009).
# The source made the active and inactive calls. The calls are words filed in the database; no cut-off is given here.
# Legend:
# [1] = tested on: Escherichia coli; assay: Bactericidal activity against LPS-deffective Escherichia coli OC2530 assessed as log reduction in bacterial count at =>2 times MIC after 3 hrs relative to control; format: functional
# [2] = tested on: Staphylococcus aureus; assay: Antimicrobial activity against methicillin-resistant Staphylococcus aureus OC3726 by broth microdilution method in presence of polymyxin B nonapeptide; format: functional
# Method in brief: (§1)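 CLSI broth microdilution MIC run in the presence of polymyxin B nonapeptide (PMBN) at 2 μg/ml as a permeabilizer.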
# [3] = tested on: Escherichia coli; assay: Inhibition of LPS-deficient Escherichia coli OC2530 MurF assessed as UDP-MurNAc-pentapeptide product level at 2 times MIC by HPLC (reference value: 1 mAU)
# [4] = tested on: Enterococcus faecium; assay: Antimicrobial activity against Enterococcus faecium OC3312 by broth microdilution method in presence of polymyxin B nonapeptide; format: functional
# Method in brief: (§2)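 MICs by CLSI broth microdilution. Where polymyxin B nonapeptide was included, it was present at 2 μg/ml alongside the test compound.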
# [5] = Inhibition of Escherichia coli MurF
# [6] = tested on: Escherichia coli; assay: Antimicrobial activity against LPS-deffective Escherichia coli OC2530 at 0.5 times MIC after 30 mins relative to control; format: functional, organism-based
# [7] = tested on: Escherichia coli; assay: Inhibition of LPS-deficient Escherichia coli OC2530 MurF harboring pMurF plasmid assessed as UDP-MurNAc-pentapeptide product level at 2 times MIC by HPLC (reference value: 2674 +/- 696 mAU)
# Method in brief: (§3)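 Compound added at 2× MIC from 500× stock (DMSO control). After 30 min, muropeptides extracted and quantified by HPLC peak area (mAU); representative of two independent experiments.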
# [8] = tested on: Escherichia coli; assay: Inhibition of LPS-deficient Escherichia coli OC2530 MurF assessed as UDP-MurNAc-tripeptide substrate level at MIC by HPLC (reference value: 1 fold of control)
# [9] = tested on: Staphylococcus aureus; assay: Antimicrobial activity against Staphylococcus aureus ATCC 29213 by broth microdilution method; format: functional; method in brief: as §2
# [10] = tested on: Escherichia coli; assay: Antimicrobial activity against LPS-deffective Escherichia coli OC2530 at =< MIC after 3 hrs relative to untreated control; format: functional, organism-based
# [11] = tested on: Escherichia coli; assay: Antimicrobial activity against LPS-deffective Escherichia coli OC2530 at MIC after 3 hrs relative to untreated control; format: functional
# [12] = tested on: Escherichia coli; assay: Antimicrobial activity against LPS-deffective Escherichia coli OC2530 by broth microdilution method; format: functional; method in brief: as §2
# [13] = tested on: Escherichia coli; assay: Antimicrobial activity against Escherichia coli ATCC 25922 by broth microdilution method in presence of polymyxin B nonapeptide; format: functional; method in brief: as §2
# [14] = tested on: Escherichia coli; assay: Antimicrobial activity against Escherichia coli OC9040 by broth microdilution method; format: functional; method in brief: as §2
# [15] = tested on: Escherichia coli; assay: Inhibition of LPS-deficient Escherichia coli OC2530 MurF assessed as UDP-MurNAc-pentapeptide product level at 0.5 times MIC by HPLC (reference value: 1 mAU)
# [16] = tested on: Staphylococcus aureus; assay: Antimicrobial activity against methicillin-resistant Staphylococcus aureus OC2878 by broth microdilution method in presence of polymyxin B nonapeptide; format: functional; method in brief: as §1
# [17] = tested on: Escherichia coli; assay: Inhibition of LPS-deficient Escherichia coli OC2530 MurF harboring pASK plasmid assessed as UDP-MurNAc-tripeptide substrate level at 2 times MIC by HPLC (reference value: 63 +/- 4 mAU); method in brief: as §3
# [18] = tested on: Escherichia coli; assay: Inhibition of LPS-deficient Escherichia coli OC2530 MurF assessed as UDP-MurNAc-tripeptide substrate level at 4 times MIC by HPLC (reference value: 1 mAU)
# [19] = tested on: Escherichia coli; assay: Antimicrobial activity against LPS-deffective Escherichia coli OC2530 assessed as log reduction in bacterial count at 4 times MIC after 30 mins relative to control; format: functional
# [20] = tested on: Escherichia coli; assay: Antimicrobial activity against Escherichia coli ATCC 25922 by broth microdilution method; format: functional; method in brief: as §2
# [21] = tested on: Escherichia coli; assay: Antimicrobial activity against LPS-deffective Escherichia coli OC2530 assessed as cell lysis at 2 times MIC by light microscopy; format: functional, organism-based
# Method in brief: (§4)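 Cells were fixed on a glass slide under a coverslip and viewed by light microscopy at ×100/×1.25 oil immersion. Representative images were taken.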
# [22] = tested on: Enterococcus faecalis; assay: Antimicrobial activity against Enterococcus faecalis ATCC 29212 by broth microdilution method in presence of polymyxin B nonapeptide; format: functional; method in brief: as §2
# [23] = tested on: Escherichia coli; assay: Antimicrobial activity against LPS-deffective Escherichia coli OC2530 at 0.5 times MIC after 4 hrs by light microscopy relative to control; format: functional, organism-based; method in brief: as §4
# [24] = tested on: Escherichia coli; assay: Antimicrobial activity against LPS-deffective Escherichia coli OC2530 assessed as cell lysis at 4 times MIC by light microscopy; format: functional, organism-based; method in brief: as §4
# [25] = tested on: Escherichia coli; assay: Inhibition of LPS-deficient Escherichia coli OC2530 MurF assessed as UDP-MurNAc-tripeptide substrate level at 2 times MIC by HPLC (reference value: 1 mAU)
# [26] = tested on: Staphylococcus aureus; assay: Antimicrobial activity against Staphylococcus aureus ATCC 29213 by broth microdilution method in presence of polymyxin B nonapeptide; format: functional; method in brief: as §2
# [27] = tested on: Escherichia coli; assay: Antimicrobial activity against LPS-deffective Escherichia coli OC2530 assessed as log reduction in bacterial count at 2 times MIC after 30 mins relative to control; format: functional
# [28] = tested on: Escherichia coli; assay: Antimicrobial activity against LPS-deffective Escherichia coli OC2530 by broth microdilution method in presence of polymyxin B nonapeptide; format: functional; method in brief: as §2
# [29] = tested on: Escherichia coli; assay: Antimicrobial activity against LPS-deffective Escherichia coli OC2530 harboring pMurF plasmid by broth microdilution method in presence of chloramphenicol; format: functional
# Method in brief: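 CLSI broth microdilution MIC for OC2530 carrying plasmid (empty pASK or pMurF). Medium contained chloramphenicol 3 μg/ml to keep the plasmid and AHT 100 ng/ml to induce MurF expression.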
# [30] = tested on: Enterococcus faecalis; assay: Antimicrobial activity against Enterococcus faecalis ATCC 29212 by broth microdilution method; format: functional; method in brief: as §2
# [31] = tested on: Escherichia coli; assay: Antimicrobial activity against LPS-deffective Escherichia coli OC2530 assessed as cell aggregation at 0.5 times MIC by TEM relative to untreated control; format: functional, organism-based
# Method in brief: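 At 5 h, cells were fixed in 1% glutaraldehyde (final) for 1 h at room temperature, pelleted, and resuspended in PBS. They were negatively stained with 1% ammonium molybdate and imaged by TEM at ×15,000.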
# [32] = tested on: Escherichia coli; assay: Inhibition of LPS-deficient Escherichia coli OC2530 MurF assessed as UDP-MurNAc-pentapeptide product level at 4 times MIC by HPLC (reference value: 1 mAU)
# [33] = tested on: Escherichia coli; assay: Antimicrobial activity against LPS-deffective Escherichia coli OC2530 assessed as growth inhibition at MIC by light microscopy; format: functional, organism-based
# [34] = tested on: Escherichia coli; assay: Antimicrobial activity against LPS-deffective Escherichia coli OC2530 at 0.5 times MIC by light microscopy relative to control; format: functional, organism-based; method in brief: as §4
# [35] = tested on: Escherichia coli; assay: Antimicrobial activity against LPS-deffective Escherichia coli OC2530 at MIC after 30 mins relative to control; format: functional, organism-based
# [36] = tested on: Escherichia coli; assay: Inhibition of LPS-deficient Escherichia coli OC2530 MurF assessed as UDP-MurNAc-pentapeptide product level at MIC by HPLC (reference value: 1 fold of control)
# [37] = tested on: Enterococcus faecium; assay: Antimicrobial activity against Enterococcus faecium OC3312 by broth microdilution method; format: functional; method in brief: as §2
# [38] = tested on: Staphylococcus aureus; assay: Antimicrobial activity against Staphylococcus aureus OC4172 by broth microdilution method; format: functional; method in brief: as §2
compound,measurement,setting,value
COc1ccc2nc(OC)c([C@@H](c3ccccc3)[C@](O)(CCN(C)C)c3ccccc3)cc2c1,FC,[1],5
same,MIC,[2],> 32 µg/mL
same,Activity (fold of control),[3],0.33
same,MIC,[4],> 32 µg/mL
same,IC50,[5],24 µM
same,Activity,[6],Active
same,Activity,[7],351 mAU
same,Activity (fold of control),[8],27
same,MIC,[9],> 32 µg/mL
same,Activity,[10],inactive
same,fold change (FC),[11],0.3
same,MIC,[12],8 µg/mL
same,MIC,[13],8 µg/mL
same,MIC,[14],> 32 µg/mL
same,Activity (fold of control),[15],1.62
same,MIC,[16],> 32 µg/mL
same,Activity,[17],1200 mAU
same,Activity (fold of control),[18],63
same,FC,[19],2
same,MIC,[20],> 32 µg/mL
same,Activity,[21],Active
same,MIC,[22],> 32 µg/mL
same,Activity,[23],Active
same,Activity,[24],Active
same,Activity (fold of control),[25],89
same,MIC,[26],> 32 µg/mL
same,FC,[27],1
same,MIC,[28],2 µg/mL
same,MIC,[29],16 µg/mL
same,MIC,[30],> 32 µg/mL
same,Activity,[31],Active
same,Activity (fold of control),[32],0.15
same,Activity,[33],Active
same,Activity,[34],inactive
same,Activity,[35],Active
same,Activity (fold of control),[36],1.48
same,MIC,[37],> 32 µg/mL
same,MIC,[38],> 32 µg/mL
